Laboratory results: article PMC2842456 (ACS chemical biology, 2010)

B1: SUMO without an attached peptide: yeast SUMO with no attached peptide (protein, UniProt Q12306 2-98, looked up)
Ubiquitin-like protein SMT3: SDSEVNQEAKPEVKPEVKPETHINLKVSDGSSEIFFKIKKTTPLRRLMEAFAKRQGKEMDSLRFLYDGIRIQADQTPEDLDMEDNDIIEAHREQIGG

Tested on: wild-type clamp sensor
Format: binding
Settings: ligand titration with wild-type clamp sensor (Figure 2F)
In short: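 CyPet–clamp–YPet fusion, expressed in E. coli BL21(DE3) and Ni-affinity purified, used at 140 nM unless noted. Titrated with SUMO fusions (target-peptide fusion, bare SUMO, unrelated-peptide fusion). Samples were degassed, then incubated 30 min at 25 °C in the dark. Excitation 415 nm; FRET ratio taken as 527/475 nm emission, plotted against ligand concentration.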

Molecule	Effect on the FRET ratio of the wild-type sensor (in words)
GGDVHVNATYVNVKSVA [SUMO fused with an unrelated peptide]	no significant effect on the FRET ratio
B1	no significant effect on the FRET ratio
